Data set [1] addresses T1, Albumin (Bos taurus, UniProt P02769). The data set can be described thus: Binding affinity to bovine serum albumin by circular dichroic probe technique. Type of data set: ADME. Particulars: cattle, isolated protein.
Data set [2] has as its target T1, Albumin. Nature of the data set: Binding affinity to bovine serum albumin assessed as intrinsic binding constant. Format: ADME. As to conditions: cattle, isolated protein.
Data set [3] addresses T1, Albumin. Nature of the data set: Binding affinity to bovine serum albumin. Particulars: cattle, isolated protein. Type of data set: ADME.
Data set [4] can be described thus: Oleyl alcohol-water partition coefficient, Rm of the compound measured at 0% methanol by reverse-phase thin layer chromatography. Type of data set: physicochemical. The procedure, abridged: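 Reversed-phase TLC on Kieselguhr G impregnated with oleyl alcohol. Mobile phases were methanol–water with ammonia and KCl, pH* 10.5, ionic strength 0.1 M, methanol 30–55% (w/w). Each compound had 10–12 Rm determinations at each methanol concentration.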

The nature of data set [5]: Octanol-water partition coefficient, log P of the compound. Type of data set: physicochemical.
Data set [6] can be described thus: Dissociation constant, pKa of the compound by UV-visible spectrophotometer analysis. Format: physicochemical.
In data set [7] the target is T1, Albumin. Nature of the data set: Binding affinity to bovine serum albumin high affinity site by circular dichroic probe technique. Format: ADME. As to conditions: cattle, isolated protein. The gist of the method:
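Displacement of sulfaethidole from its primary BSA site, followed by circular dichroism. Solutions were in 0.054 M sodium phosphate, pH 7.44 (25 °C), isotonic with NaCl. Reagent concentrations were 1.45 × 10−5 and 2.11 × 10−5 M. Spectra were scanned from 420 to 265 nm in 10-mm cells, with ellipticity read at 280–286 nm, corrected for drug effect on BSA. Apparent K came from the Klotz equation (n = 1) and was extrapolated to zero drug concentration.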

From ChEMBL document CHEMBL3272041, “Quantitative correlations between albumin binding constants and chromatographic Rm values of phenothiazine derivatives” (J Med Chem, 1977) come the findings set out here.

T1 sequence (P02769 whole entry): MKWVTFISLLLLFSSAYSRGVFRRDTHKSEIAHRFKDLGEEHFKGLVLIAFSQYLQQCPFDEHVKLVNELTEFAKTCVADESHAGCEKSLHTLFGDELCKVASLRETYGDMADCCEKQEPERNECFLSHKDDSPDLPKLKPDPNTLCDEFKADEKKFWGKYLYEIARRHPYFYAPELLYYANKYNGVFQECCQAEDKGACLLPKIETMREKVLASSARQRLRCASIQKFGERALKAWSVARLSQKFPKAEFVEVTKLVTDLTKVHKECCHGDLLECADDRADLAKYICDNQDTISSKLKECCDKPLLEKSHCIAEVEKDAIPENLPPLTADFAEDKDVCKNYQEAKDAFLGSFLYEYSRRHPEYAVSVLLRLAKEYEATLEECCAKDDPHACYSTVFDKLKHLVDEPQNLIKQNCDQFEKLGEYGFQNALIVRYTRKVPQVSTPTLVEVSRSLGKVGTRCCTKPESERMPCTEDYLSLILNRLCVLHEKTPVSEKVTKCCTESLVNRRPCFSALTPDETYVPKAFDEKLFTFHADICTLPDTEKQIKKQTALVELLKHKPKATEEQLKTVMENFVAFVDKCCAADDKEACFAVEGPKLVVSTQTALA

Take `CN(C)CCCN1c2ccccc2Sc2ccc(C(F)(F)F)cc21` [TRIFLUPROMAZINE]: on Albumin [1], the logKa was found to be 5.17. Besides, the results for the “log K” value at Albumin [2] and at Albumin [3] were 3.99 and 4.58, respectively. Further, the Rm in data set [4] stood at 4.24.
At Albumin [1], `OCCN1CCN(CCCN2c3ccccc3Sc3ccc(Cl)cc32)CC1` [PERPHENAZINE] yielded a logKa of 4.2. In data set [5], the logP – broadly, a log measure of how a compound divides between an organic and an aqueous phase – was determined as 3.92. The pKa (commonly the negative logarithm of the acid dissociation constant) in data set [6] was determined as 7.9. In data set [4], the Rm is recorded as 2.74.
`OCCN1CCN(CCCN2c3ccccc3Sc3ccc(C(F)(F)F)cc32)CC1` [FLUPHENAZINE]: in data set [5], the logP came out at 4.47. The Rm in data set [4] amounted to 3.03.
Turning to `CN1CCN(CCCN2c3ccccc3Sc3ccccc32)CC1` [PERAZINE], the logKa at Albumin [1] turned out to be 4.36. The “log K” value came to 3.33 at Albumin [2] and 4.32 at Albumin [3]. Besides, the logP in data set [5] is 3.8. The pKa in data set [6] was found to be 8.1. The molecule also displayed a Rm in data set [4] of 2.67.
`CN(C)CCCN1c2ccccc2Sc2ccc(Cl)cc21` [CHLORPROMAZINE] registered a logKa on Albumin [1] of 4.98. The same molecule came in with a Rm in data set [4] of 4.12.
For the molecule `COc1ccc2c(c1)N(CCCN(C)C)c1ccccc1S2` [METHOXYPROMAZINE], the logKa on Albumin [1] turned out to be 4.66. Also, the logP in data set [5] amounted to 4.63. In data set [6], this molecule showed a pKa of 9.41. In addition, at Albumin [3], the “log K” value was determined as 4.11. The same molecule displayed a Rm in data set [4] of 3.19.
Regarding `CN(C)CCCN1c2ccccc2Sc2ccccc21` [PROMAZINE], the logKa at Albumin [1] is listed as 4.54. The figures for the “log K” value at Albumin [2] and at Albumin [3] were 3.45 and 3.95, respectively. The molecule also displayed a logP in data set [5] of 4.68. Further, the pKa in data set [6] came out at 9.42. Moreover, the Rm in data set [4] is given as 3.43.
`CN1CCN(CCCN2c3ccccc3Sc3ccc(Cl)cc32)CC1` [PROCHLORPERAZINE] returned a logKa at Albumin [1] of 4.59. In addition, the “log K” value at Albumin [2] is 3.7. This molecule also displayed a Rm in data set [4] of 3.38.
`CC(CN1CCN(CCOCCO)CC1)CN1c2ccccc2Sc2ccccc21` (stereo not given) [DIXYRAZINE] came in with a logKa at Albumin [1] of 4.21. The same molecule yielded a pKa in data set [6] of 8. Also, the Rm in data set [4] came out at 2.49.
`CN(C)CCCN1c2ccccc2Sc2ccc(C#N)cc21`: the logKa on Albumin [1] came to 4.46. The pKa in data set [6] was 9.29. The same molecule had a Rm in data set [4] of 2.94.
For `CCCC(=O)c1ccc2c(c1)N(CCCN1CCN(C)CC1)c1ccccc1S2` [BUTAPERAZINE], in that order: 4.78, 8.1 and 3.37.
The molecule `N#Cc1ccc2c(c1)N(CCCN1CCC(O)CC1)c1ccccc1S2` [PERICIAZINE] gave a logKa on Albumin [1] of 4.12. The same molecule yielded a pKa in data set [6] of 8.5. In data set [4], this molecule yielded a Rm of 2.17.
Consider `CSc1ccc2c(c1)N(CCC1CCCCN1C)c1ccccc1S2` (stereo not given) [THIORIDAZINE], for which the logKa on Albumin [1] turned out to be 5.15. Further, in data set [4], the Rm was determined as 4.51.
On to `CCc1nnc(NS(=O)(=O)c2ccc(N)cc2)s1` [SULFAETHIDOLE], for which the Activity at Albumin [7] turned out to be 2.1 ×10⁵ L/mol.
Molecule `CN1CCCCC1CCN1c2ccccc2Sc2ccc([S+](C)[O-])cc21` (stereo not given) [MESORIDAZINE] yielded a Rm in data set [4] of 2.32.
Take `CN1CCN(CCCN2c3ccccc3Sc3ccc(C(F)(F)F)cc32)CC1` [TRIFLUOPERAZINE]: on Albumin [1], the logKa worked out at 4.67. This molecule also showed a Rm in data set [4] of 3.55.
